Laboratory results as given in ChEMBL document CHEMBL2150936, “Anticancer activity of small amphipathic β²,²-amino acid derivatives” (Eur J Med Chem, 2012).

Tests used:
SN12C = experiment: Cytotoxicity against human SN12C cells after 4 hrs by MTT assay; format: functional, cell-based
NCI-H322M = experiment: Cytotoxicity against human NCI-H322M cells after 4 hrs by MTT assay; format: functional, cell-based
SNB-75 = experiment: Cytotoxicity against human SNB75 cells after 4 hrs by MTT assay; format: functional, cell-based; conditions: SNB-75, 4 h
COLO 205 = experiment: Cytotoxicity against human COLO205 cells after 4 hrs by MTT assay; format: functional, cell-based; conditions: COLO 205, 4 h
HT-29 = experiment: Cytotoxicity against human HT-29 cells after 4 hrs by MTT assay; format: functional, cell-based; conditions: HT-29, 4 h
SR = experiment: Cytotoxicity against human SR cells after 4 hrs by MTT assay; format: functional, cell-based
NCI-H522 = experiment: Cytotoxicity against human NCI-H522 cells after 4 hrs by MTT assay; format: functional, cell-based; conditions: NCI-H522, 4 h
DU-145 = experiment: Cytotoxicity against human DU145 cells after 4 hrs by MTT assay; format: functional, cell-based; conditions: DU-145, 4 h
MDA-MB-231 = experiment: Cytotoxicity against human MDA-MB-231 cells after 4 hrs by MTT assay; format: functional, cell-based; conditions: MDA-MB-231, 4 h
MOLT-4 = experiment: Cytotoxicity against human MOLT4 cells after 4 hrs by MTT assay; format: functional, cell-based; conditions: MOLT-4, 4 h
KM12 = experiment: Cytotoxicity against human KM12 cells after 4 hrs by MTT assay; format: functional, cell-based; conditions: KM12, 4 h
MDA-MB-435 = experiment: Cytotoxicity against human MDA-MB-435 cells after 4 hrs by MTT assay; format: functional, cell-based; conditions: MDA-MB-435, 4 h
PC-3 = experiment: Cytotoxicity against human PC3 cells after 4 hrs by MTT assay; format: functional, cell-based; conditions: PC-3, 4 h
SF-268 = experiment: Cytotoxicity against human SF268 cells after 4 hrs by MTT assay; format: functional, cell-based; conditions: SF-268, 4 h
CCRF-CEM = experiment: Cytotoxicity against human CCRF-CEM cells after 4 hrs by MTT assay; format: functional, cell-based
LOX IMVI = experiment: Cytotoxicity against human LOXIMVI cells after 4 hrs by MTT assay; format: functional, cell-based
K562 = experiment: Cytotoxicity against human K562 cells after 4 hrs by MTT assay; format: functional, cell-based; conditions: K562, 4 h
HCC 2998 = experiment: Cytotoxicity against human HCC2998 cells after 4 hrs by MTT assay; format: functional, cell-based; conditions: HCC 2998, 4 h
UO-31 = experiment: Cytotoxicity against human UO31 cells after 4 hrs by MTT assay; format: functional, cell-based; conditions: UO-31, 4 h
SNB-19 = experiment: Cytotoxicity against human SNB19 cells after 4 hrs by MTT assay; format: functional, cell-based; conditions: SNB-19, 4 h
Malme-3M = experiment: Cytotoxicity against human MALME-3M cells after 4 hrs by MTT assay; format: functional, cell-based
T47D = experiment: Cytotoxicity against human T47D cells after 4 hrs by MTT assay; format: functional, cell-based
SF-539 = experiment: Cytotoxicity against human SF539 cells after 4 hrs by MTT assay; format: functional, cell-based; conditions: SF-539, 4 h
Ramos [1] = experiment: Selectivity index, ratio of EC50 for human MRC5 cells to IC50 for human Ramos cells; format: functional
Method in brief: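 Ramos cells were seeded at 4 × 10^5 cells/ml in serum-free RPMI-1640, and compounds in RPMI-1640 were added at once. MRC-5 fibroblasts were seeded at 1 × 10^5 cells/ml in MEM with 10% FBS, grown overnight, and the medium was then replaced with compound. Both were incubated 4 h at 37 °C, 5% CO2, then given MTT for 2 h. Formazan was dissolved in acidic isopropanol and read at 590 nm. Survival was expressed relative to the untreated medium control. SI = MRC-5 EC50 / Ramos IC50.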

EKVX = experiment: Cytotoxicity against human EKVX cells after 4 hrs by MTT assay; format: functional, cell-based
HOP-92 = experiment: Cytotoxicity against human HOP92 cells after 4 hrs by MTT assay; format: functional, cell-based; conditions: HOP-92, 4 h
Ramos [2] = experiment: Cytotoxicity against human Ramos cells after 4 hrs by MTT assay; format: functional, cell-based
Method in brief: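 Ramos Burkitt's lymphoma cells, kept in suspension in RPMI 1640 with 10% FBS, were seeded at 4 × 10^5 cells/ml in serum-free RPMI 1640. Compounds in RPMI-1640 were added immediately, then 4 h at 37 °C, 5% CO2. MTT was added for a further 2 h, formazan dissolved in acidic isopropanol (0.04 N HCl), and A590 read. Survival was calculated against untreated medium control; 1% Triton X-100 served as positive control.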

SF-295 = experiment: Cytotoxicity against human SF295 cells after 4 hrs by MTT assay; format: functional, cell-based; conditions: SF-295, 4 h
HL-60 = experiment: Cytotoxicity against human HL60 cells after 4 hrs by MTT assay; format: functional, cell-based; conditions: HL-60, 4 h
OVCAR-4 = experiment: Cytotoxicity against human OVCAR4 cells after 4 hrs by MTT assay; format: functional, cell-based; conditions: OVCAR-4, 4 h
NCI-H460 = experiment: Cytotoxicity against human NCI-H460 cells after 4 hrs by MTT assay; format: functional, cell-based; conditions: NCI-H460, 4 h
HCT-15 = experiment: Cytotoxicity against human HCT15 cells after 4 hrs by MTT assay; format: functional, cell-based; conditions: HCT-15, 4 h
[3] = read-out: LC50 (the source's name)

NCCNC(=O)C(CN)(Cc1ccc2ccccc2c1)Cc1ccc2ccccc2c1
IC50 (SN12C): 3.24 µM
TGI (SN12C): 3.31 µM
CC50 (SN12C; [3]): 6.17 µM
IC50 (NCI-H322M): 3.09 µM
TGI (NCI-H322M): 2880 nM
CC50 (NCI-H322M; [3]): 5.89 µM
IC50 (SNB-75): 2750 nM
TGI (SNB-75): 2690 nM
CC50 (SNB-75; [3]): 5.25 µM
IC50 (COLO 205): 340 nM
TGI (COLO 205): 350 nM
CC50 (COLO 205; [3]): 690 nM
IC50 (HT-29): 410 nM
TGI (HT-29): 1020 nM
CC50 (HT-29; [3]): 4.07 µM
IC50 (SR): 350 nM
TGI (SR): 620 nM
IC50 (NCI-H522): 3.09 µM
TGI (NCI-H522): 3.24 µM
CC50 (NCI-H522; [3]): 6.46 µM
IC50 (DU-145): 2570 nM
TGI (DU-145): 2820 nM
CC50 (DU-145; [3]): 5.37 µM
IC50 (MDA-MB-231): 3.02 µM
TGI (MDA-MB-231): 3.09 µM
CC50 (MDA-MB-231; [3]): 6.03 µM
IC50 (MOLT-4): 1410 nM
TGI (MOLT-4): 2690 nM
IC50 (KM12): 740 nM
TGI (KM12): 1700 nM
CC50 (KM12; [3]): 4.57 µM
IC50 (MDA-MB-435): 1020 nM
TGI (MDA-MB-435): 2000 nM
CC50 (MDA-MB-435; [3]): 5.62 µM
IC50 (PC-3): 3.09 µM
TGI (PC-3): 3.31 µM
CC50 (PC-3; [3]): 6.61 µM
IC50 (SF-268): 2820 nM
TGI (SF-268): 3.02 µM
CC50 (SF-268; [3]): 6.03 µM
IC50 (CCRF-CEM): 2240 nM
TGI (CCRF-CEM): 3.39 µM
CC50 (CCRF-CEM; [3]): 9.12 µM
IC50 (LOX IMVI): 620 nM
TGI (LOX IMVI): 1700 nM
CC50 (LOX IMVI; [3]): 4.37 µM
IC50 (K562): 320 nM
TGI (K562): 620 nM
IC50 (HCC 2998): 590 nM
TGI (HCC 2998): 1260 nM
CC50 (HCC 2998; [3]): 3.98 µM
IC50 (UO-31): 2950 nM
TGI (UO-31): 2950 nM
CC50 (UO-31; [3]): 6.03 µM
IC50 (SNB-19): 2950 nM
TGI (SNB-19): 3.02 µM
CC50 (SNB-19; [3]): 5.62 µM
IC50 (Malme-3M): 3.89 µM
TGI (Malme-3M): 3.8 µM
CC50 (Malme-3M; [3]): 7.24 µM
IC50 (T47D): 3.8 µM
TGI (T47D): 3.39 µM
CC50 (T47D; [3]): 7.59 µM
IC50 (SF-539): 2690 nM
TGI (SF-539): 2880 nM
CC50 (SF-539; [3]): 5.62 µM
Selectivity Index (Ramos [1]): 5.4
IC50 (EKVX): 2690 nM
TGI (EKVX): 2880 nM
CC50 (EKVX; [3]): 6.17 µM
IC50 (HOP-92): 3.72 µM
TGI (HOP-92): 3.47 µM
CC50 (HOP-92; [3]): 7.24 µM
IC50 (Ramos [2]): 4.1 µM
IC50 (SF-295): 2510 nM
TGI (SF-295): 2690 nM
CC50 (SF-295; [3]): 5.75 µM
IC50 (HL-60): 480 nM
TGI (HL-60): 1380 nM
IC50 (OVCAR-4): 2820 nM
TGI (OVCAR-4): 2820 nM
CC50 (OVCAR-4; [3]): 5.37 µM
IC50 (NCI-H460): 330 nM
TGI (NCI-H460): 510 nM
CC50 (NCI-H460; [3]): 1700 nM
IC50 (HCT-15): 790 nM
TGI (HCT-15): 1910 nM
CC50 (HCT-15; [3]): 5.01 µM
